Assay: Toxicity liver stage against HepG2, at 10uM
Type: cell-based
Parameters: test concentration 10 uM, cell line HepG2-A16-CD81EGFP
Settings: human, HepG2-A16-CD81EGFP cells; read-out: INHIBITION
Summary of the method: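 Uninfected HepG2-A16-CD81EGFP cells, 3 × 10^3 per well, 1536-well, plated on prespotted compound at 10 μM final, parasite-free screening media added to match infected plates; puromycin 10 μM positive, DMSO 0.5% negative; run in parallel with 48 h PbLuc assay at 37 °C, 5% CO2; viability by CellTiter-Glo luminescence, normalized to controls.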

SMILES	cytotoxicity at 10 µM [%]
CN1CCC2(C=C(C(=O)N(C)C)c3ccccc32)CC1	-102
O=C1COC2(CCN(c3cccc(F)c3)CC2)CN1Cc1ccccn1	-2.94
Cc1noc(NC(=O)c2ccc(F)cc2)n1	-0.481
O=C(Nc1nncs1)N1CCC(CCc2ccc(O)cc2)CC1	6.81
CS(=O)(=O)CC(=O)N1C[C@H]2CCC[C@@]2(COCc2ccncc2)C1	-101
N#Cc1cc(F)ccc1Cn1cncn1	11.4
Cc1[nH]ncc1C(=O)N1CCCC(c2ccn[nH]2)C1 (stereo unspecified)	0.23
CN(Cc1nnc(C2CC2)n1C)S(=O)(=O)c1ccccc1F	16.8
CCc1nc(C2CCCN2C(=O)CCc2nc(C3CC3)no2)no1 (stereo unspecified)	-2.66
Cc1noc(C(C)C)c1C(=O)NCC(c1ccsc1)N(C)C (stereo unspecified)	-5.18
O[C@@H]1C[C@@H](c2nc(-c3cccnc3)no2)N(C2CCOCC2)C1	-4.03
COc1ccc(Cl)cc1C(C(=O)O)N1CCSCC1 (stereo unspecified)	-10.8
CCn1ccnc1C1CCN(C(=O)C(O)c2ccc(Cl)cc2)CC1 (stereo unspecified)	-0.65
COc1ccc(-c2nnc(CN3CCNC(=O)C3)o2)cc1	-2.27
CC(C)c1cccc(-n2cc(O)c(C(=O)NCCC(=O)N(C)C)n2)c1	-2.53
CN(Cc1nc(-c2ccco2)no1)C1CCCN(c2cccnn2)C1 (stereo unspecified)	-7.72
COCc1nc(C(=O)N2CCCC2c2ccncc2)cs1 (stereo unspecified)	-11.4
Cc1ccccc1C(=O)N1CCCn2cnc(CN3CCCC3=O)c2C1	10.2
Cc1ccc(C)c(OCCN(C)C(=O)CCc2cn[nH]c2)c1	1.69
O=C(O)c1cc(S(=O)(=O)Nc2ccc(F)c(Cl)c2)cc2c1OCCO2	-2.33
CC(=O)NCCc1ccc(S(=O)(=O)N(CC(C)C)C(C)C)s1	18.8
COc1ccc(OCCc2nnc(NC(C)=O)s2)cc1	0.0869
COc1ccccc1NC(=O)c1cc2c([nH]c1=O)CCCC2=O	-4.14

SMILES	cytotoxicity at 10 µM [%]
Cc1ncccc1Oc1nccnc1C1CCCN(C(C)C)C1 (stereo unspecified)	-10.1
CN1CCN(C2COC3(CCN(CC4CC4)CC3)C2)CC1 (stereo unspecified)	-6.81
CSCC(=O)N[C@H]1CN(Cc2c(C)noc2C)C[C@@H]1C(C)C	5.4
O=C([C@@H]1CC[C@@H]2[C@@H](CCN2Cc2cccc(F)c2)O1)N1CCCCO1	-6.71
N#Cc1ccnc(N2CCN(C(=O)Cc3ccc4c(c3)CCO4)CC2)c1	-4.1
NCC(c1ccccc1)N1CCc2sccc2C1 (stereo unspecified)	1.88
Cc1cc(N2CCCC2c2cccnc2)nc(C)n1 (stereo unspecified)	-8.3
CCN(CC1CCCO1)S(=O)(=O)c1cc(NC(C)=O)ccc1C (stereo unspecified)	1.82
CC(C)c1nccn1CCC(=O)N1CCCC1c1cccn1C (stereo unspecified)	-6.66
Cc1ccc(OCCN(C)C(C)c2cccc(S(N)(=O)=O)c2)cc1 (stereo unspecified)	-29.3
c1cc(C2CCN(Cc3ccc4c(c3)OCO4)CC2)ccn1	-2.98
O=C1CCC2(CCC(NC(=O)NCc3ccccc3)CC2)N1 (stereo unspecified)	-0.0957
CCc1cc(C(=O)N2CCc3nc4c(C)csc4c(=O)n3CC2)on1	-14.9
Cc1cc(C)cc(C(C)NC(=O)c2ccc(CS(C)(=O)=O)o2)c1 (stereo unspecified)	2.49
O=C(NC[C@H]1OC[C@@H](NC2CCOCC2)[C@@H]1O)Nc1ccccc1	-5.75
Cc1csc(CCCNc2ccc(S(N)(=O)=O)cc2C#N)n1	-49
CC(C)n1nc(CN2CCOCC2)c2c1CN(C(=O)c1ccno1)C2	2.62
CC(=O)N1CC2(CCN(C(=O)CO)CC2)c2cc(C)ccc21	9.37
O=c1[nH]c2cn(-c3cccc(F)c3)c(=O)n2[nH]1	-0.687
CCn1c(C)cc(C(=O)N2CCc3nnc(N)cc3C2)c1C	-12.2
NC(=O)COc1ccc(C(=O)N2CCCC(n3ccnc3)C2)cc1 (stereo unspecified)	-13
Cc1ccccc1OCCN1CCN(Cc2cnn(CCO)c2)CC1	-17.9
CS(=O)(=O)NCCCN1CCCC1Cc1ccccc1 (stereo unspecified)	-11.7
